Source: ChEMBL document CHEMBL1143166, “Derivatives of 4-amino-6-hydroxy-2-mercaptopyrimidine as novel, potent, and selective A3 adenosine receptor antagonists” (J Med Chem, 2008)

Experiments:
[1] = molecular target: T1, Adenosine receptor A1 (Homo sapiens) (UniProt P30542); assay: Displacement of […] from human adenosine A1 receptor expressed in CHO cells at 10 uM; type: cell-based
T1 sequence (whole entry): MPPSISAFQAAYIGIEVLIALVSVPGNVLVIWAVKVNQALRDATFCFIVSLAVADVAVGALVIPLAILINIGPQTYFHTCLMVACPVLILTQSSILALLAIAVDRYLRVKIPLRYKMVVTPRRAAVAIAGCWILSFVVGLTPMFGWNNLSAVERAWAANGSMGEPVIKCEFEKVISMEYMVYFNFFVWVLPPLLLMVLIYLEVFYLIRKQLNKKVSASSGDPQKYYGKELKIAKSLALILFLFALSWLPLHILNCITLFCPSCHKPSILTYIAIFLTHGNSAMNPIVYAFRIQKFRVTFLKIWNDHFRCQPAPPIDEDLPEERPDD
Procedure, shortened: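 Membranes (50 µg protein) from CHO cells stably expressing hA1 incubated 180 min at 25 °C in 50 mM Tris-HCl, 2 mM MgCl2, 2 U/mL ADA, pH 7.4, with 3 nM [3H]DPCPX and compound at 10 µM. Nonspecific binding defined with 50 µM R-PIA.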

Adenosine receptor A2a [2] = molecular target: T2, Adenosine receptor A2a (Homo sapiens, UniProt P29274); assay: Displacement of [3H]NECA from human adenosine A2A receptor expressed in CHO cells at 10 uM; type: cell-based
T2 sequence (P29274 whole entry): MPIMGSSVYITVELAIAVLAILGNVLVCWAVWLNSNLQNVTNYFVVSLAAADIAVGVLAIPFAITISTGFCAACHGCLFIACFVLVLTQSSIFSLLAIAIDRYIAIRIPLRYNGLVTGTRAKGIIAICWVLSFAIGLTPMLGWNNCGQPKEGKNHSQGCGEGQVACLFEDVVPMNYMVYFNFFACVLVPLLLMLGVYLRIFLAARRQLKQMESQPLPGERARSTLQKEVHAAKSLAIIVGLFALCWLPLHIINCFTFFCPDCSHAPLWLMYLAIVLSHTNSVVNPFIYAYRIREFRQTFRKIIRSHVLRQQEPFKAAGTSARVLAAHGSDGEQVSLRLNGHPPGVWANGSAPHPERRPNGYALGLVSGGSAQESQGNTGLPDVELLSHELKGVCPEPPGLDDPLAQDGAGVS
Procedure, shortened: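 Membranes (80 µg) from hA2A-expressing CHO cells incubated 90 min at 25 °C in 50 mM Tris-HCl, 2 mM MgCl2, 2 U/mL ADA, pH 7.4, with 30 nM [3H]NECA and compound at 10 µM. Nonspecific binding defined with 100 µM NECA.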

[3] = molecular target: T3, Adenosine receptor A3 (Homo sapiens) (UniProt P0DMS8); assay: Displacement of [125I]AB-MECA from human adenosine A3 receptor expressed in CHO cells at 1 uM; type: cell-based
T3 sequence (whole entry): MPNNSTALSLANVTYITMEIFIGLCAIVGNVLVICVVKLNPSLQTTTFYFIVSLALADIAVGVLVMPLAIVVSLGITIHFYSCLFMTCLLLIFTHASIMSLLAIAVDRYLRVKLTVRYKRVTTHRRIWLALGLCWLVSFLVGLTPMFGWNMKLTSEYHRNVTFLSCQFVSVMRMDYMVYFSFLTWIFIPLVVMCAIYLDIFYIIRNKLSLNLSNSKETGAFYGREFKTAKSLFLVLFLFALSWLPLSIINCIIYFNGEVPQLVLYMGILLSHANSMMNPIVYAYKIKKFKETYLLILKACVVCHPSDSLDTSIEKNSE

Adenosine receptor A2a [4] = molecular target: T2, Adenosine receptor A2a; assay: Displacement of [3H]NECA from human adenosine A2A receptor expressed in CHO cells; type: cell-based
Adenosine receptor A1 = molecular target: T4, Adenosine receptor A1 (Homo sapiens, UniProt P30542); assay: Displacement of […] from human adenosine A1 receptor expressed in CHO cells; type: cell-based
T4 sequence (P30542 whole entry): T1 sequence (whole entry)

Adenosine receptor A2b = molecular target: T5, Adenosine receptor A2b (Homo sapiens, UniProt P29275); assay: Antagonist activity at human adenosine A2B receptor expressed in CHO cells assessed as inhibition of NECA-mediated cAMP accumulation; type: functional, cell-based
T5 sequence (P29275 whole entry): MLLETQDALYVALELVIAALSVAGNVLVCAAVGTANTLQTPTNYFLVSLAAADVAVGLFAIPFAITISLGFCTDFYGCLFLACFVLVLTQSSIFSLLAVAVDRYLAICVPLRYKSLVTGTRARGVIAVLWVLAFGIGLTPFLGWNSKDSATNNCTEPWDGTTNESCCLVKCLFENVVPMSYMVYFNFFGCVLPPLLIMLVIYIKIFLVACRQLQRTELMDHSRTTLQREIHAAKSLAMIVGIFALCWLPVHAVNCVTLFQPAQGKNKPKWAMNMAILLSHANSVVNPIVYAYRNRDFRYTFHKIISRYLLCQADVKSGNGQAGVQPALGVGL
Procedure, shortened: (§1)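 hA2B-transfected CHO cells grown 48 h after plating, then preincubated 15 min at 37 °C in DMEM with Ro20-1724 (20 µM) and ADA (1 U/mL). Compound (1 nM–10 µM; single-point 10 µM) given 15 min at 37 °C, then 100 nM NECA. Stopped with 0.4 N HCl, neutralized with KOH. cAMP by competitive binding to bovine adrenal binding protein with [3H]cAMP. Mean ± SEM, four experiments in triplicate.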

[5] = molecular target: T6, Adenosine receptor A2b (Homo sapiens) (UniProt P29275); assay: Antagonist activity at human adenosine A2B receptor expressed in CHO cells assessed as inhibition of NECA-mediated cAMP accumulation at 10 uM; type: functional, cell-based; procedure, shortened: as §1
T6 sequence (whole entry): T5 sequence (P29275 whole entry)

inhibition [1] [%]	inhibition (Adenosine receptor A2a [2]) [%]	inhibition [3] [%]	Ki (Adenosine receptor A2a [4]) [nM]	Ki (Adenosine receptor A1) [nM]	IC50 (Adenosine receptor A2b) [µM]	inhibition [5] [%]	SMILES
30	29	49	–	–	–	–	COc1cc(NC(C)=O)nc(SC)n1
43	33	–	–	–	–	–	CCCSc1nc(NC(C)=O)cc(OCC2CCCCC2)n1
0	26	–	–	–	–	–	CCCCSc1nc(NC(C)=O)cc(OCc2ccc(Cl)cc2)n1
7	–	–	1120	–	–	–	CCCOc1cc(NC(C)=O)nc(SC)n1
–	41	–	–	582	–	–	CCCSc1nc(NC(C)=O)cc(OCc2cccc(Cl)c2)n1
–	–	–	71	1460	–	–	CCCOc1cc(NC(=O)CC)nc(SCCC)n1
46	29	–	–	–	–	–	CCCSc1nc(NC(C)=O)cc(OCc2ccc(Cl)cc2Cl)n1
17	43	–	–	–	> 10	0	CCCSc1nc(NC(C)=O)cc(OCc2ccc(Cl)cc2)n1
–	30	–	–	5470	–	–	CCCOc1cc(NC(C)=O)nc(SCCC)n1
–	4	–	–	486	–	–	CCCSc1nc(NC(=O)CC)cc(OC)n1
–	36	–	–	2440	–	–	CCCSc1nc(NC(C)=O)cc(OCc2ccccc2)n1
43	10	–	–	–	–	–	CCCSc1nc(NC(C)=O)cc(OC)n1
–	27	–	–	2080	> 10	13	CCCSc1nc(NC(C)=O)cc(OCCc2ccccc2)n1
34	23	–	–	–	–	–	CCCOc1cc(NC(C)=O)nc(SCc2ccccc2)n1
19	–	–	398	–	–	–	CCCOc1cc(NC(=O)CC)nc(SC)n1
–	47	–	–	2440	> 10	0	CCCSc1nc(NC(C)=O)cc(OCc2ccc(OC)cc2)n1
–	56	–	–	4480	> 10	10	CCSc1nc(NC(C)=O)cc(OCc2ccc(Cl)cc2)n1
2	21	51	–	–	–	–	CCC(=O)Nc1cc(OC)nc(SC)n1
–	–	–	4150	1840	–	–	CCCSc1nc(NC(C)=O)cc(OCc2ccccc2Cl)n1
